Laboratory results taken from paper PMC6032921 (Acta Physiologica (Oxford, England), 2018).

Legend:
[1] = list of hypothermia‐inducing TRPV1 antagonists; cited from earlier work
[2] = tested on: TRPV1; details: cited from earlier work
[3] = tested on: rats; details: cited from earlier work
[4] = tested on: Trpv1 ^−/− mice; experiment: Abdominal T b in Trpv1 −/− mice, telemetry, i.g. gavage; format: in vivo, mouse; details: 30 mg kg^−1 i.g.
[5] = tested on: Trpv1 ^+/+ mice; experiment: Abdominal T b in Trpv1 +/+ mice, telemetry, i.g. gavage; format: in vivo, mouse; details: 30 mg kg^−1 i.g., at 140 minutes
[6] = tested on: Trpv1 ^−/− mice; experiment: Abdominal T b in Trpv1 −/− mice, telemetry, i.p. catheter; format: in vivo, mouse; details: 10 mg kg^−1 i.p.
[7] = tested on: TRPV1; details: cited from earlier work; for effect on TRPV1 activation by protons in vitro: ref Lehto et al 16
[8] = target: T1, rat TRPV1 channels (Rattus norvegicus, UniProt O35433); experiment: ^45Ca^2+ uptake assay with scintillation counter, CHO cells expressing rat TRPV1; format: cell-based; details: pH 5.0
Summary of the method: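 CHO cells stably expressing rat TRPV1 were seeded 2 days before the assay (20,000 cells/well). Cells were exposed for 2 min at room temperature to test compound (200 pmol L⁻¹ to 4 μmol L⁻¹) with capsaicin (500 nmol L⁻¹) in HBSS pH 7.4 with BSA and HEPES, or with compound in MES buffer pH 5.0 with 30 mmol L⁻¹ HEPES. ⁴⁵Ca²⁺ (10 μCi mL⁻¹ final) was added for 2 min, cells were washed, and uptake was measured by scintillation counting.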

[9] = tested on: Trpv1 ^+/+ mice; experiment: Abdominal T b in Trpv1 +/+ mice, telemetry, i.p. catheter; format: in vivo, mouse; details: 10 mg kg^−1 i.p.
Summary of the method: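 Mice of both sexes (18‐27 g) were habituated to wire‐mesh confiners for 8 days. Under ketamine‐xylazine they were implanted intraperitoneally with a telemetry transmitter and a saline‐filled catheter, and tested 3‐6 days later. Test compound (0.75 mg mL⁻¹ in saline with 5% Tween‐80, warmed to 37°C) was given as a 10 mg kg⁻¹ bolus (~13 mL kg⁻¹) via the catheter, versus vehicle. Abdominal T_b was analysed by 2‐way ANOVA with Fisher's LSD.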

[10] = target: human TRPV1 channels (Homo sapiens, UniProt Q8NER1); details: cited from earlier work
[11] = target: T1, rat TRPV1 channels; details: cited from earlier work
[12] = target: corneal TRPV1 channels (Rattus norvegicus, UniProt O35433); experiment: Eye‐wiping test after intra‐abdominal RTX desensitization; format: in vivo; details: rats desensitized with RTX 20 μg kg^−1 i.p.
Summary of the method: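 This test was done 6‐16 days after i.p. RTX (20 μg kg⁻¹) or vehicle pre‐treatment of rats. Counts were compared between desensitized and sham‐desensitized rats by […] 2‐tailed Student's t test.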

[13] = tested on: humans; details: clinical trial in humans; cited from earlier work
[14] = tested on: rats; details: rat models of inflammatory pain and heat hyperalgesia; cited from earlier work

T1 sequence (O35433 whole entry): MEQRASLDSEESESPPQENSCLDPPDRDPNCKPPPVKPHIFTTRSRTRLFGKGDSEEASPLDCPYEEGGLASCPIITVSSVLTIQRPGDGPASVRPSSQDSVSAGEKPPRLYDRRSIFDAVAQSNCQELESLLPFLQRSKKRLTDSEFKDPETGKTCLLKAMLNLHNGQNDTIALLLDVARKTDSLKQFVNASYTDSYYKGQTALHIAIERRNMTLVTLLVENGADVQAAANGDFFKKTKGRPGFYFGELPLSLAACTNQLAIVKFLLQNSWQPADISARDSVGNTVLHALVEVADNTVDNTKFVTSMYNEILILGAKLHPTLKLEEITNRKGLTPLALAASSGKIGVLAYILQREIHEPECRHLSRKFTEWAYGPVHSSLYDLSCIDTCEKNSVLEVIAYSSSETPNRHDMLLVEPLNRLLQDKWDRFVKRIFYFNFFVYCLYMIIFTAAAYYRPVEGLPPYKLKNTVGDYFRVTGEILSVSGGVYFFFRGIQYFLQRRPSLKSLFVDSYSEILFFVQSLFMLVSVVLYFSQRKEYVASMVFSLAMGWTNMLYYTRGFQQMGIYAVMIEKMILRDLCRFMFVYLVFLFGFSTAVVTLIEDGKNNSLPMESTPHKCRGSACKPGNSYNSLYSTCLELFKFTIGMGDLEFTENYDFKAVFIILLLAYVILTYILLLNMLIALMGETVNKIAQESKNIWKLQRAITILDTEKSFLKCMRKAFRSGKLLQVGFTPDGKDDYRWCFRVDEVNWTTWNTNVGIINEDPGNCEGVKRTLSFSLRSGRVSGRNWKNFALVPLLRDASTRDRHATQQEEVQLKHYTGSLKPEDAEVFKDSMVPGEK
human TRPV1 channels, sequence (Q8NER1 whole entry): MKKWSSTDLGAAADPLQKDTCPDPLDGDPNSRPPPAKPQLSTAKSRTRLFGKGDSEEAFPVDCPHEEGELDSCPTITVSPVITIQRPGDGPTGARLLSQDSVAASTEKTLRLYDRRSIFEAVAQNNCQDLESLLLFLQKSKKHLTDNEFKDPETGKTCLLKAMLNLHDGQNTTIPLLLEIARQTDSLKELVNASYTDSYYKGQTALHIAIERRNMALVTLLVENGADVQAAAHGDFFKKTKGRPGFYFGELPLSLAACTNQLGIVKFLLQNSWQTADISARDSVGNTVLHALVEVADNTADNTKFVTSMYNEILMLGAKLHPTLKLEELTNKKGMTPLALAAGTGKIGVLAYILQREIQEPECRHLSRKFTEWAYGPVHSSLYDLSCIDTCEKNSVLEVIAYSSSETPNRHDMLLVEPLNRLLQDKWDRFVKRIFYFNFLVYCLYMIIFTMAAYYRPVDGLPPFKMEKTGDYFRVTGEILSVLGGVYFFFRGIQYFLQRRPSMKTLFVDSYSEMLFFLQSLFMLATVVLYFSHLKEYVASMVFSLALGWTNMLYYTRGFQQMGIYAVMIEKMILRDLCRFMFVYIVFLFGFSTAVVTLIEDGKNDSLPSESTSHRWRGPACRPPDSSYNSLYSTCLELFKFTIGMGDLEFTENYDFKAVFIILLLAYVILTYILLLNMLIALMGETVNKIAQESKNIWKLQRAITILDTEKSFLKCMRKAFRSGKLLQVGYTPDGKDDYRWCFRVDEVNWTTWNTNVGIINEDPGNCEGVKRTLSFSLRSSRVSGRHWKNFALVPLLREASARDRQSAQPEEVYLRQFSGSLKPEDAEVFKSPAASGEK
corneal TRPV1 channels, sequence (O35433 whole entry): as the sequence (O35433 whole entry) above

C=C(C)[C@]12C[C@@H](C)[C@@]34O[C@](Cc5ccccc5)(O[C@@H]1[C@@H]3C=C(COC(=O)Cc1cc(I)c(O)c(OC)c1)C[C@]1(O)C(=O)C(C)=C[C@@H]41)O2 [5′‐I‐RTX, 5′‐iodo‐resiniferatoxin]
effect on deep body temperature (T b) [1]: cause hypothermia | TRPV1 agonistic or capsaicin‐potentiating activity [2]: partial agonists

O=C(/C=C/c1ccc(C(F)(F)F)nc1N1CCCCC1)Nc1cccc2c1CC(O)CC2 (centres unmarked) [AMG0347]
effect on deep T b in rats [3]: increase deep T b in rats

FC(F)(F)c1ccc(-c2cc(Nc3ccc4ncsc4c3)ncn2)c(NCC2CCCCC2)c1 [AMG7905]
effect on deep body temperature (T b) [1]: cause hypothermia | effect on T b [4]: did not cause hypothermia | biggest intertreatment difference in T b (hypothermia vs vehicle) [5]: 7.8 °C | effect on T b [6]: neither A‐1165901 nor AMG7905 had any effect on T b | effect on TRPV1 activation by protons in vitro [7]: potentiated TRPV1 activation by protons in vitro | TRPV1 agonistic or capsaicin‐potentiating activity [2]: showed no TRPV1 agonistic or capsaicin‐potentiating activity | effect on ^45Ca^2+ influx in the proton activation mode [8]: concentration‐dependent potentiation | drop in T b compared to vehicle [9]: > 2 °C

O=C(/C=C/c1ccc(C(F)(F)F)cc1N1CCCCC1)Nc1cccc2c1C[C@H](O)C2 [AMG8562, (R, E)‐N‐(2‐hydroxy‐2,3‐dihydro‐1H‐inden‐4‐yl)‐3‐(2‐(piperidin‐1‐yl)‐4‐(trifluoromethyl)phenyl)‐acrylamide]
effect on deep body temperature (T b) [1]: cause hypothermia | effect on TRPV1 activation by protons in vitro [7]: potentiated TRPV1 activation by protons in vitro | TRPV1 agonistic or capsaicin‐potentiating activity [2]: showed no TRPV1 agonistic or capsaicin‐potentiating activity

CC(=O)Nc1nc2c(Oc3cc(-c4ccc(C(F)(F)F)cc4)ncn3)cccc2s1 [AMG 517]
effect on deep T b in rats [3]: increase deep T b in rats

O=C(NCc1ccc(C(F)(F)F)cc1)Nc1cccc2cnccc12 [A‐425619, 1‐isoquinolin‐5‐yl‐3‐(4‐trifluoromethyl‐benzyl)‐urea]
effect on deep body temperature (T b) [1]: cause hypothermia | TRPV1 agonistic or capsaicin‐potentiating activity [2]: showed no TRPV1 agonistic or capsaicin‐potentiating activity

Cc1ccc(N2c3cccc(C(=O)Nc4ccc(OCC(F)(F)F)nc4)c3OC[C@@H]2CO)nc1 [JTS‐653, (3S)‐3‐(hydroxymethyl)‐4‐(5‐methylpyridin‐2‐yl)‐N‐[6‐(2,2,2‐trifluoroethoxy)pyridin‐3‐yl]‐3,4‐dihydro‐2H‐benzo[b][1,4]oxazine‐8‐carboxamide]
effect on proton‐induced activation of TRPV1 [10]: potently block proton‐induced activation | effect on T b in rats [3]: cause hyperthermia in rats | effect on proton‐induced activation of TRPV1 [11]: potently block proton‐induced activation

CC(C)(C)c1ccc(CNC(=S)NCc2ccc(NS(C)(=O)=O)c(F)c2)cc1 [JYL1421]
effect on deep body temperature (T b) [1]: cause hypothermia | TRPV1 agonistic or capsaicin‐potentiating activity [2]: showed no TRPV1 agonistic or capsaicin‐potentiating activity

C=C(C)[C@]12C[C@@H](C)[C@@]34O[C@](Cc5ccccc5)(O[C@@H]1[C@@H]3C=C(COC(=O)Cc1ccc(O)c(OC)c1)C[C@]1(O)C(=O)C(C)=C[C@@H]41)O2 [RTX, resiniferatoxin]
eye‐wiping response to topical RTX in desensitized vs sham‐desensitized rats [12]: no meaningful difference

O=C(Nc1ccc(C(F)(F)F)cn1)N1CC=C(c2ncc([C@H](O)CO)cc2Cl)CC1 [V116517, 4‐[3‐chloro‐5‐[(1S)‐1,2‐dihydroxyethyl]‐2‐pyridyl]‐N‐[5‐(trifluoromethyl)‐2‐pyridyl]‐3,6‐dihydro‐2H‐pyridine‐1‐carboxamide]
effect on T b in rats [3]: causing hyperthermia in rats | effect on T b in humans [13]: caused no hyperthermia | effect on TRPV1 activation by protons [7]: potently blocking TRPV1 activation by protons

Oc1cc2c(cc1O)CN(C(=S)NCCc1ccc(Cl)cc1)CCC2 [capsazepine]
effect on T b in rats [3]: does not affect T b in rats | effect on proton activation of TRPV1 [11]: no allosteric effect on proton activation | efficacy in pain models [14]: efficacious
